A short description of data set [1]: 1-Octanol/phosphate buffered-saline distribution coefficient, logD of compound at pH 7.4 measured after 4 hrs by LC-MS analysis. It is filed as physicochemical. The method, boiled down: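 PBS pH 7.4 and 1-octanol, each pre-saturated with the other. 10 mM DMSO stock, dispensed with an internal reference compound in triplicate and dried. Residue shaken in octanol plus buffer for at least 4 h, then centrifuged to separate phases. Both phases quantified by LC-MS/MS. Log D taken from the phase peak-area ratio, normalised to internal standard.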

The nature of data set [2]: Apparent permeability across apical to basolateral membrane in MDCKII-LE cells measured after 120 mins by RapidFire-MS analysis. Type of data set: ADME, cell-based, Canis lupus familiaris. Conditions: dog, MDCK. The method, boiled down: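 MDCK-LE (low efflux) cells seeded at about 265,000 cells/cm² on Transwells and cultured 4 days. Apical-to-basal transport run in triplicate at 10 μM in HBSS/10 mM HEPES pH 7.4 with 0.02% BSA, 120 min at 37 °C without shaking. Bestatin used as integrity marker. Donor and acceptor quantified by MS against glyburide internal standard. Papp and % recovery calculated.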

The nature of data set [3]: Aqueous solubility of the compound at pH 6.8. It is filed as physicochemical. The note with it: buffer. The method in brief:
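Thermodynamic (equilibrium) solubility. 10 mM DMSO stock dried down, then pH 6.8 phosphate buffer added to a target of 1 mM. Shaken at 1350 rpm at ambient temperature for 16–24 h. Supernatant centrifuged twice, diluted 200-fold and quantified by RapidFire-MS/MS against a 4-point calibration curve.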

Data set [4] can be described thus: Clearance in Sprague-Dawley rat liver microsomes measured up to 30 mins in presence of NADPH by HPLC-MS/MS analysis. Type of data set: ADME, Microsome. The note with it: read-out: CLH. Background: Microsomes from liver hold many membrane-bound enzymes, among them those of drug oxidation.
The nature of data set [5]: Clearance in human liver microsomes measured up to 30 mins in presence of NADPH by HPLC-MS/MS analysis. It is filed as ADME, Microsome. The note with it: read-out: CLH. The method, boiled down: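 Human liver microsomes at 1.25 mg/mL protein in phosphate buffer pH 7.4. Test article at 10 μM, shaken at 37 °C. Reaction started with 2 mM NADPH/4 mM MgCl₂. Aliquots taken at 0, 5, 15 and 30 min and quenched with acetonitrile containing glibenclamide. Parent remaining measured by LC-MS/MS. Elimination rate constant converted to in vitro clearance.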

Data set [6] in a line: Cmax in Sprague-Dawley rat systemic circulation at 5 mg/kg, po or 0.5 mg/kg, iv measured up to 24 hrs by HPLC-MS/MS analysis. It is filed as ADME, organism-based. On the set-up: dose 5 mg/kg, time <=24. The method, boiled down: (§1)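 Rat dosing in PEG300:20% Solutol/PBS (10:25:65). IV into a jugular cannula at 0.5 mg/kg (1 mg/kg for some analogues), 1 mL/kg. PO by gavage at 5 mg/kg from a 0.5 mg/mL solution. Blood drawn via jugular cannula at 5 min (IV only), 15 min, 0.5, 1, 2, 4, 7 and 24 h. Plasma analysed by HPLC-MS/MS. Parameters from noncompartmental analysis.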

A short description of data set [7]: Cmax in Sprague-Dawley rat hepatic portal vein circulation at 5 mg/kg, po or 0.5 mg/kg, iv measured up to 24 hrs by HPLC-MS/MS analysis. It is filed as ADME, organism-based. Details: dose 5 mg/kg, time <=24.
Data set [8] is described as follows: AUC in Sprague-Dawley rat systemic circulation at 5 mg/kg, po or 0.5 mg/kg, iv measured up to 24 hrs by HPLC-MS/MS analysis. It is filed as ADME, organism-based. Details: dose 5 mg/kg, time <=24. The method, boiled down: as §1
Data set [9] in a line: AUC in Sprague-Dawley rat hepatic portal vein circulation at 5 mg/kg, po or 0.5 mg/kg, iv measured up to 24 hrs by HPLC-MS/MS analysis. Type of data set: ADME, organism-based. Details: dose 5 mg/kg, time <=24.
Data set [10] can be described thus: Clearance in Sprague-Dawley rat at 5 mg/kg, po or 0.5 mg/kg, iv measured up to 24 hrs by HPLC-MS/MS analysis. It is filed as ADME, organism-based. Conditions: in vivo. The method in brief:
as §1

Data set [11] in a line: Half life in Sprague-Dawley rat at 5 mg/kg, po or 0.5 mg/kg, iv measured up to 24 hrs by HPLC-MS/MS analysis. Type of data set: ADME, organism-based. Conditions: in vivo. The method, boiled down:
as §1

Data set [12] is described as follows: Volume of distribution at steady state in Sprague-Dawley rat at 5 mg/kg, po or 0.5 mg/kg, iv measured up to 24 hrs by HPLC-MS/MS analysis. The note with it: in vivo, read-out: Vdss. It is filed as ADME, organism-based. The method in brief:
as §1

A short description of data set [13]: Oral bioavailability in Sprague-Dawley rat at 5 mg/kg measured up to 24 hrs by HPLC-MS/MS analysis. It is filed as ADME, organism-based. Conditions: in vivo. The method in brief:
as §1

Values after ≈ are worked out from the molar mass of the structure shown. Some results are limits rather than exact numbers.

By logD is commonly meant lipophilicity at a set pH, counting ionised and neutral species. A lower logD goes with a more hydrophilic compound. A word on the Papp A→B: it is how fast a substance crosses the layer from the apical side. The solubility is the concentration that dissolves in the medium under given conditions. Low values mean a poorly soluble substance, high ones a readily soluble substance. What is called Cmax is the highest concentration seen after dosing. As a reminder, the AUC is concentration integrated over time. A high value points to more exposure. Usually half-life stands for how long it takes for the measured level to halve. A lower half-life goes with fast loss. One may read the bioavailability as the share of a dose that reaches the circulation, judged against a reference dose that is usually intravenous.

For `CCCC[C@@H]1NC(=O)[C@H](Cc2ccccc2)N(C)C(=O)CSC[C@H](C(=O)NC)N(C)C(=O)[C@H](CCCC)NC(=O)[C@H](CCCC)N(C)C(=O)[C@H](CCCC)NC1=O`, in [1], the logD at 4 h worked out at 4.1. In [2], the Papp A→B at 2 h was 8 ×10⁻⁶ cm/s. This molecule returned a solubility in data set [3] of 12 µM (≈ 9.79 µg/mL). In addition, the microsomal CLint in [4] and in data set [5] was at least 350 µL/min/mg in each case. Further, the Cmax was found to be 114 nM in data set [6] and 140 nM in data set [7]. The values for the AUC at 24 h in data set [8] and in data set [9] were 0.258 µM·h and 0.173 µM·h, respectively. Moreover, the clearance in data set [10] came to 86 mL/min/kg. In data set [11], this molecule gave a half-life of 0.9 h. For the same molecule, the Vd in [12] is 2.1 L/kg. The bioavailability in data set [13] came to 20%.
The molecule `CCCC[C@@H]1NC(=O)[C@H](Cc2ccccc2)NC(=O)CSC[C@H](C(=O)NC)NC(=O)[C@H](CCCC)N(C)C(=O)[C@H](CCCC)NC(=O)[C@H](CCCC)N(C)C1=O` returned a logD at 4 h in data set [1] of 4.6. Further, the Papp A→B at 2 h in data set [2] amounted to 3.9 ×10⁻⁶ cm/s. The same molecule displayed a solubility in data set [3] of 5 µM (≈ 4.01 µg/mL). For the same molecule, the microsomal CLint in data set [4] and in [5] was at least 350 µL/min/mg in each case. The values for the Cmax in data set [6] and in data set [7] were 1030 nM and 819 nM, respectively. The figures for the AUC at 24 h in data set [8] and in [9] were 2.29 µM·h and 1.86 µM·h, respectively. This molecule also gave a clearance in data set [10] of 8.9 mL/min/kg. For the same molecule, in data set [11], the half-life was 3.8 h. Further, the Vd in data set [12] was found to be 1 L/kg. Besides, the bioavailability in data set [13] was 19%.

The values above are taken from ChEMBL document CHEMBL4808165, “Design of Thioether Cyclic Peptide Scaffolds with Passive Permeability and Oral Exposure” (J Med Chem, 2021).
